Tested on: U2OS
Assay: Multiplex assay against U2OS
Format: toxicity, cell-based
Settings: human
In short: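 Four dyes were applied at seeding to live cells: Hoechst33342, BioTracker Green Microtubule Cytoskeleton Dye, MitoTracker Red and Annexin V Alexa Fluor 680. Imaging after compound addition used a CQ1 microscope at 37°C and 5% CO2. CellPathfinder machine-learning gating then sorted cells into Hoechst high-intensity objects or normal cells, normal cells into healthy, pyknosed or fragmented nuclei, and pyknosed cells into mitotic or apoptotic, with tubulin, mitochondrial-mass and membrane-permeability phenotypes given as per cents of healthy-nucleus cells.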

[1] = 12 h, 1 µM, compound concentration 1 uM, replicate 1
[2] = 12 h, 1 µM, compound concentration 1 uM, replicate 2
[3] = 12 h, 10 µM, compound concentration 10 uM, replicate 1
[4] = 12 h, 10 µM, compound concentration 10 uM, replicate 2
[5] = 24 h, 1 µM, compound concentration 1 uM, replicate 1
[6] = 24 h, 1 µM, compound concentration 1 uM, replicate 2
[7] = 24 h, 10 µM, compound concentration 10 uM, replicate 1
[8] = 24 h, 10 µM, compound concentration 10 uM, replicate 2
[9] = 48 h, 1 µM, compound concentration 1 uM, replicate 1
[10] = 48 h, 1 µM, compound concentration 1 uM, replicate 2
[11] = 48 h, 10 µM, compound concentration 10 uM, replicate 1
[12] = 48 h, 10 µM, compound concentration 10 uM, replicate 2

SMILES: Cl.Cl.OCCOCCN1CCN(C(c2ccccc2)c2ccc(Cl)cc2)CC1 (stereo unspecified) [HYDROXYZINE HYDROCHLORIDE]
- Population Apoptotic (%) [1]: 60%
- Population Fragmented Nuclei (%) [1]: 29%
- Population Healthy Nuclei (%) [1]: 61%
- Population Hoechst High Intensity Objects (%) [1]: 0%
- Population Membrane Permeable-Phenotype (%) [1]: 11%
- Population Mitochondria Different-Phenotype (%) [1]: 4%
- Population Mitotic Cells (%) [1]: 40%
- Population Normal (%) [1]: 99%
- Population Pyknosed Nuclei (%) [1]: 9%
- Population Tubulin-Different-Phenotype (%) [1]: 7%
- Total Cell Count [1]: 208
- Population Apoptotic (%) [2]: 80%
- Population Fragmented Nuclei (%) [2]: 13%
- Population Healthy Nuclei (%) [2]: 78%
- Population Hoechst High Intensity Objects (%) [2]: 1%
- Population Membrane Permeable-Phenotype (%) [2]: 9%
- Population Mitochondria Different-Phenotype (%) [2]: 6%
- Population Mitotic Cells (%) [2]: 20%
- Population Normal (%) [2]: 98%
- Population Pyknosed Nuclei (%) [2]: 7%
- Population Tubulin-Different-Phenotype (%) [2]: 8%
- Total Cell Count [2]: 139
- Population Apoptotic (%) [3]: 58%
- Population Fragmented Nuclei (%) [3]: 20%
- Population Healthy Nuclei (%) [3]: 66%
- Population Hoechst High Intensity Objects (%) [3]: 1%
- Population Membrane Permeable-Phenotype (%) [3]: 9%
- Population Mitochondria Different-Phenotype (%) [3]: 10%
- Population Mitotic Cells (%) [3]: 41%
- Population Normal (%) [3]: 98%
- Population Pyknosed Nuclei (%) [3]: 13%
- Population Tubulin-Different-Phenotype (%) [3]: 6%
- Total Cell Count [3]: 316
- Population Apoptotic (%) [4]: 88%
- Population Fragmented Nuclei (%) [4]: 26%
- Population Hoechst High Intensity Objects (%) [4]: 2%
- Population Membrane Permeable-Phenotype (%) [4]: 5%
- Population Mitochondria Different-Phenotype (%) [4]: 7%
- Population Mitotic Cells (%) [4]: 11%
- Population Normal (%) [4]: 97%
- Population Pyknosed Nuclei (%) [4]: 6%
- Population Tubulin-Different-Phenotype (%) [4]: 7%
- Total Cell Count [4]: 141
- Population Apoptotic (%) [5]: 96%
- Population Fragmented Nuclei (%) [5]: 25%
- Population Healthy Nuclei (%) [5]: 63%
- Population Hoechst High Intensity Objects (%) [5]: 1%
- Population Membrane Permeable-Phenotype (%) [5]: 8%
- Population Mitochondria Different-Phenotype (%) [5]: 4%
- Population Mitotic Cells (%) [5]: 4%
- Population Normal (%) [5]: 98%
- Population Pyknosed Nuclei (%) [5]: 10%
- Population Tubulin-Different-Phenotype (%) [5]: 7%
- Total Cell Count [5]: 232
- Population Apoptotic (%) [6]: 77%
- Population Fragmented Nuclei (%) [6]: 9%
- Population Healthy Nuclei (%) [6]: 77%
- Population Hoechst High Intensity Objects (%) [6]: 2%
- Population Membrane Permeable-Phenotype (%) [6]: 5%
- Population Mitochondria Different-Phenotype (%) [6]: 1%
- Population Mitotic Cells (%) [6]: 22%
- Population Normal (%) [6]: 97%
- Population Pyknosed Nuclei (%) [6]: 12%
- Population Tubulin-Different-Phenotype (%) [6]: 1%
- Total Cell Count [6]: 148
- Population Apoptotic (%) [7]: 73%
- Population Fragmented Nuclei (%) [7]: 23%
- Population Healthy Nuclei (%) [7]: 63%
- Population Hoechst High Intensity Objects (%) [7]: 2%
- Population Membrane Permeable-Phenotype (%) [7]: 10%
- Population Mitochondria Different-Phenotype (%) [7]: 8%
- Population Mitotic Cells (%) [7]: 26%
- Population Normal (%) [7]: 97%
- Population Pyknosed Nuclei (%) [7]: 12%
- Population Tubulin-Different-Phenotype (%) [7]: 4%
- Total Cell Count [7]: 359
- Population Apoptotic (%) [8]: 61%
- Population Fragmented Nuclei (%) [8]: 31%
- Population Healthy Nuclei (%) [8]: 60%
- Population Membrane Permeable-Phenotype (%) [8]: 12%
- Population Mitochondria Different-Phenotype (%) [8]: 13%
- Population Mitotic Cells (%) [8]: 38%
- Population Pyknosed Nuclei (%) [8]: 7%
- Population Tubulin-Different-Phenotype (%) [8]: 9%
- Total Cell Count [8]: 168
- Population Apoptotic (%) [9]: 89%
- Population Fragmented Nuclei (%) [9]: 24%
- Population Healthy Nuclei (%) [9]: 62%
- Population Hoechst High Intensity Objects (%) [9]: 2%
- Population Membrane Permeable-Phenotype (%) [9]: 4%
- Population Mitochondria Different-Phenotype (%) [9]: 3%
- Population Mitotic Cells (%) [9]: 10%
- Population Normal (%) [9]: 97%
- Population Pyknosed Nuclei (%) [9]: 13%
- Population Tubulin-Different-Phenotype (%) [9]: 4%
- Total Cell Count [9]: 300
- Population Apoptotic (%) [10]: 90%
- Population Fragmented Nuclei (%) [10]: 14%
- Population Healthy Nuclei (%) [10]: 76%
- Population Membrane Permeable-Phenotype (%) [10]: 5%
- Population Pyknosed Nuclei (%) [10]: 8%
- Population Tubulin-Different-Phenotype (%) [10]: 0%
- Total Cell Count [10]: 230
- Population Apoptotic (%) [11]: 83%
- Population Fragmented Nuclei (%) [11]: 17%
- Population Healthy Nuclei (%) [11]: 68%
- Population Hoechst High Intensity Objects (%) [11]: 2%
- Population Membrane Permeable-Phenotype (%) [11]: 8%
- Population Mitochondria Different-Phenotype (%) [11]: 6%
- Population Mitotic Cells (%) [11]: 16%
- Population Normal (%) [11]: 97%
- Population Pyknosed Nuclei (%) [11]: 13%
- Population Tubulin-Different-Phenotype (%) [11]: 4%
- Total Cell Count [11]: 456
- Population Fragmented Nuclei (%) [12]: 27%
- Population Healthy Nuclei (%) [12]: 64%
- Population Hoechst High Intensity Objects (%) [12]: 5%
- Population Membrane Permeable-Phenotype (%) [12]: 10%
- Population Mitochondria Different-Phenotype (%) [12]: 5%
- Population Normal (%) [12]: 94%
- Population Pyknosed Nuclei (%) [12]: 8%
- Population Tubulin-Different-Phenotype (%) [12]: 5%
- Total Cell Count [12]: 231

SMILES: CCC(=O)OCC(=O)[C@@]1(OC(=O)CC)[C@@H](C)C[C@H]2[C@@H]3CCC4=CC(=O)C=C[C@]4(C)[C@@]3(Cl)[C@@H](O)C[C@@]21C [BECLOMETHASONE DIPROPIONATE]
- Population Apoptotic (%) [1]: 84%
- Population Fragmented Nuclei (%) [1]: 23%
- Population Healthy Nuclei (%) [1]: 64%
- Population Hoechst High Intensity Objects (%) [1]: 1%
- Population Membrane Permeable-Phenotype (%) [1]: 11%
- Population Mitochondria Different-Phenotype (%) [1]: 4%
- Population Mitotic Cells (%) [1]: 15%
- Population Normal (%) [1]: 98%
- Population Pyknosed Nuclei (%) [1]: 12%
- Population Tubulin-Different-Phenotype (%) [1]: 6%
- Total Cell Count [1]: 160
- Population Apoptotic (%) [2]: 71%
- Population Fragmented Nuclei (%) [2]: 18%
- Population Healthy Nuclei (%) [2]: 75%
- Population Hoechst High Intensity Objects (%) [2]: 0%
- Population Membrane Permeable-Phenotype (%) [2]: 13%
- Population Mitochondria Different-Phenotype (%) [2]: 8%
- Population Mitotic Cells (%) [2]: 28%
- Population Normal (%) [2]: 99%
- Population Pyknosed Nuclei (%) [2]: 6%
- Population Tubulin-Different-Phenotype (%) [2]: 4%
- Total Cell Count [2]: 111
- Population Apoptotic (%) [3]: 65%
- Population Fragmented Nuclei (%) [3]: 42%
- Population Healthy Nuclei (%) [3]: 40%
- Population Hoechst High Intensity Objects (%) [3]: 4%
- Population Membrane Permeable-Phenotype (%) [3]: 67%
- Population Mitochondria Different-Phenotype (%) [3]: 73%
- Population Mitotic Cells (%) [3]: 34%
- Population Normal (%) [3]: 95%
- Population Pyknosed Nuclei (%) [3]: 17%
- Population Tubulin-Different-Phenotype (%) [3]: 80%
- Total Cell Count [3]: 176
- Population Apoptotic (%) [4]: 68%
- Population Fragmented Nuclei (%) [4]: 12%
- Population Healthy Nuclei (%) [4]: 69%
- Population Membrane Permeable-Phenotype (%) [4]: 48%
- Population Mitochondria Different-Phenotype (%) [4]: 97%
- Population Mitotic Cells (%) [4]: 31%
- Population Pyknosed Nuclei (%) [4]: 18%
- Population Tubulin-Different-Phenotype (%) [4]: 97%
- Total Cell Count [4]: 109
- Population Apoptotic (%) [5]: 78%
- Population Fragmented Nuclei (%) [5]: 21%
- Population Healthy Nuclei (%) [5]: 67%
- Population Hoechst High Intensity Objects (%) [5]: 2%
- Population Membrane Permeable-Phenotype (%) [5]: 2%
- Population Mitochondria Different-Phenotype (%) [5]: 4%
- Population Mitotic Cells (%) [5]: 21%
- Population Normal (%) [5]: 97%
- Population Pyknosed Nuclei (%) [5]: 10%
- Population Tubulin-Different-Phenotype (%) [5]: 1%
- Total Cell Count [5]: 217
- Population Apoptotic (%) [6]: 87%
- Population Fragmented Nuclei (%) [6]: 15%
- Population Healthy Nuclei (%) [6]: 71%
- Population Hoechst High Intensity Objects (%) [6]: 0%
- Population Membrane Permeable-Phenotype (%) [6]: 6%
- Population Mitochondria Different-Phenotype (%) [6]: 5%
- Population Mitotic Cells (%) [6]: 12%
- Population Normal (%) [6]: 99%
- Population Pyknosed Nuclei (%) [6]: 13%
- Population Tubulin-Different-Phenotype (%) [6]: 3%
- Total Cell Count [6]: 123
- Population Apoptotic (%) [7]: 74%
- Population Fragmented Nuclei (%) [7]: 35%
- Population Healthy Nuclei (%) [7]: 45%
- Population Hoechst High Intensity Objects (%) [7]: 3%
- Population Membrane Permeable-Phenotype (%) [7]: 40%
- Population Mitochondria Different-Phenotype (%) [7]: 72%
- Population Mitotic Cells (%) [7]: 25%
- Population Normal (%) [7]: 96%
- Population Pyknosed Nuclei (%) [7]: 18%
- Population Tubulin-Different-Phenotype (%) [7]: 66%
- Total Cell Count [7]: 174
- Population Apoptotic (%) [8]: 64%
- Population Fragmented Nuclei (%) [8]: 12%
- Population Healthy Nuclei (%) [8]: 69%
- Population Hoechst High Intensity Objects (%) [8]: 9%
- Population Membrane Permeable-Phenotype (%) [8]: 43%
- Population Mitochondria Different-Phenotype (%) [8]: 86%
- Population Mitotic Cells (%) [8]: 35%
- Population Normal (%) [8]: 90%
- Population Pyknosed Nuclei (%) [8]: 17%
- Population Tubulin-Different-Phenotype (%) [8]: 76%
- Total Cell Count [8]: 106
- Population Apoptotic (%) [9]: 91%
- Population Fragmented Nuclei (%) [9]: 22%
- Population Healthy Nuclei (%) [9]: 68%
- Population Hoechst High Intensity Objects (%) [9]: 2%
- Population Membrane Permeable-Phenotype (%) [9]: 5%
- Population Mitochondria Different-Phenotype (%) [9]: 2%
- Population Mitotic Cells (%) [9]: 8%
- Population Normal (%) [9]: 97%
- Population Pyknosed Nuclei (%) [9]: 9%
- Population Tubulin-Different-Phenotype (%) [9]: 2%
- Total Cell Count [9]: 268
- Population Apoptotic (%) [10]: 85%
- Population Fragmented Nuclei (%) [10]: 10%
- Population Healthy Nuclei (%) [10]: 75%
- Population Membrane Permeable-Phenotype (%) [10]: 8%
- Population Mitochondria Different-Phenotype (%) [10]: 5%
- Population Mitotic Cells (%) [10]: 14%
- Population Pyknosed Nuclei (%) [10]: 14%
- Population Tubulin-Different-Phenotype (%) [10]: 3%
- Total Cell Count [10]: 152
- Population Apoptotic (%) [11]: 80%
- Population Fragmented Nuclei (%) [11]: 36%
- Population Healthy Nuclei (%) [11]: 47%
- Population Hoechst High Intensity Objects (%) [11]: 4%
- Population Membrane Permeable-Phenotype (%) [11]: 20%
- Population Mitochondria Different-Phenotype (%) [11]: 26%
- Population Mitotic Cells (%) [11]: 20%
- Population Normal (%) [11]: 95%
- Population Pyknosed Nuclei (%) [11]: 15%
- Population Tubulin-Different-Phenotype (%) [11]: 14%
- Total Cell Count [11]: 199
- Population Apoptotic (%) [12]: 70%
- Population Fragmented Nuclei (%) [12]: 21%
- Population Healthy Nuclei (%) [12]: 65%
- Population Hoechst High Intensity Objects (%) [12]: 6%
- Population Membrane Permeable-Phenotype (%) [12]: 16%
- Population Mitochondria Different-Phenotype (%) [12]: 36%
- Population Mitotic Cells (%) [12]: 29%
- Population Normal (%) [12]: 93%
- Population Pyknosed Nuclei (%) [12]: 13%
- Population Tubulin-Different-Phenotype (%) [12]: 10%
- Total Cell Count [12]: 131

From ChEMBL document CHEMBL5058577, “EUbOPEN Chemogenomics Library 2 (Multiplex)” (2022)
